Measured values: ChEMBL document CHEMBL3785082, “(±)-Homocrepidine A, a Pair of Anti-inflammatory Enantiomeric Octahydroindolizine Alkaloid Dimers from Dendrobium crepidatum” (J Nat Prod, 2016)
Activity calls are given as the source filed them. The calls are words filed in the database; no cut-off is given here.

What was measured:
[1] = tested on: RAW264.7; test: Antiinflammatory activity in mouse RAW264.7 cells assessed as inhibition of LPS-induced NO production at 100 uM preincubated for 1 hr followed by LPS stimulation measured after 20 hrs by Griess assay; assay type: functional, cell-based
How it was run: (§1)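 RAW 264.7 cells in DMEM with 10% FBS, penicillin/streptomycin, 2 mM L-glutamine and 1 mM nonessential amino acids, seeded at 4 × 10^5 cells/well, settled 4 h at 37 °C, 5% CO2. Compounds in 0.1% DMSO (final 0.1–100 μM) added 1 h before LPS (5 μg/mL solution). After a further 20 h, supernatant mixed 1:1 with Griess reagent for 5 min, A540 read. At least triplicate; indomethacin as reference.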

[2] = Cytotoxicity against mouse RAW264.7 cells assessed as inhibition of cell viability at 100 uM by MTT assay; assay type: cell-based; settings: read-out: INH
How it was run: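 Same RAW 264.7 culture and plating as the nitrite assay: compounds in 0.1% DMSO added 1 h before LPS (5 μg/mL solution), then 20 h incubation. Viability read by standard MTT assay. At least triplicate.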

[3] = tested on: RAW264.7; test: Antiinflammatory activity in mouse RAW264.7 cells assessed as inhibition of LPS-induced NO production preincubated for 1 hr followed by LPS stimulation measured after 20 hrs by Griess assay; assay type: functional, cell-based; how it was run: as §1
[4] = tested on: RAW264.7; test: Antiinflammatory activity in mouse RAW264.7 cells assessed as inhibition of LPS-induced iNOS overexpression at 5 uM after 24 hrs by Western blot analysis; assay type: functional, cell-based
How it was run: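 RAW 264.7 cells pretreated with 5 μg/mL LPS or solvent, then exposed to 5 μM compound for 24 h. Lysed in cold buffer with 1% PMSF; protein by Bradford, 25 μg run on SDS-PAGE, blotted to nitrocellulose, blocked in 5% milk/TBS-Tween 60 min. Anti-iNOS overnight at 4 °C, HRP secondary 1 h, ECL on film; densitometry normalized to β-actin. Mean ± SD, n = 3–5.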

[5] = Inhibition of L-rhamnosidase (unknown origin)

SMILES | inhibition [1] | cytotoxicity at 100 µM [2] | IC50 [3] | inhibition [4] | Ki [5]
CC(=O)[C@H]1[C@@H]2CC[C@H]3C[C@@H](C)[C@](O)(c4ccccc4)[C@H](C[C@@]1(C)O)N32 | inactive | < 10% | – | – | –
CC(=O)CCCC[C@H]1C[C@@H](C)[C@@](O)(c2ccccc2)CN1 | – | < 10% | 27.6 µM | – | –
C[C@H]1C[C@H]2CCCN2[C@@H](CC(=O)C[C@@H]2N3CCC[C@@H]3C[C@H](C)[C@@]2(O)c2ccccc2)[C@]1(O)c1ccccc1 | – | – | 3.6 µM | Active | –
C[C@@H]1C[C@@H]2CCCN2[C@H](CC(=O)C[C@H]2N3CCC[C@H]3C[C@@H](C)[C@]2(O)c2ccccc2)[C@@]1(O)c1ccccc1 | – | – | 22.8 µM | inactive | –
CC1CC2CCCN2C(CC(=O)CC2N3CCCC3CC(C)C2(O)c2ccccc2)C1(O)c1ccccc1 (racemic) | – | < 10% | 14.7 µM | inactive | –
O[C@@H]1[C@@H]2[C@@H](O)CCCN2C[C@@H]1O | – | – | – | – | 0.45 µM
